Data on one molecule can be found in ChEMBL document CHEMBL4339200, “Structure-based Discovery of Phenyl (3-Phenylpyrrolidin-3-yl)sulfones as Selective, Orally Active RORγt Inverse Agonists” (ACS Med Chem Lett, 2019).

Series [1] deals with Mus musculus. The series is described as follows: Inhibition of IL2/IL23-induced IL22 production in po bid dosed C57BL/6 mouse treated 30 mins prior to 24 hrs IL2 challenge followed by IL2/IL23 addition at 0,7 and 23 hrs measured after 7 hrs post last IL2/IL23 challenge. Format: functional, organism-based. A digest of the protocol:
(§1)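 Naive mice were challenged three times with IL-2 plus IL-23 (first at 0 and 7 h) and dosed orally bid at 5, 15 or 50 mg/kg. Serum cytokines were measured 7 h after the final IL-2/IL-23 administration. An anti-IL-23 antibody served as positive control.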

For series [2], the system named is Mus musculus. The experiment in a line: Inhibition of IL2/IL23-induced IL17F production in C57BL/6 mouse at 5 mg/kg, po bid treated 30 mins prior to 24 hrs IL2 challenge followed by IL2/IL23 addition at 0,7 and 23 hrs measured after 7 hrs post last IL2/IL23 challenge relative to control. In kind it is functional. The settings on record: C57BL/6, po. A digest of the protocol: as §1

Series [3] addresses T1, Nuclear receptor ROR-beta (Homo sapiens) (UniProt Q92753).
T1 sequence (whole entry): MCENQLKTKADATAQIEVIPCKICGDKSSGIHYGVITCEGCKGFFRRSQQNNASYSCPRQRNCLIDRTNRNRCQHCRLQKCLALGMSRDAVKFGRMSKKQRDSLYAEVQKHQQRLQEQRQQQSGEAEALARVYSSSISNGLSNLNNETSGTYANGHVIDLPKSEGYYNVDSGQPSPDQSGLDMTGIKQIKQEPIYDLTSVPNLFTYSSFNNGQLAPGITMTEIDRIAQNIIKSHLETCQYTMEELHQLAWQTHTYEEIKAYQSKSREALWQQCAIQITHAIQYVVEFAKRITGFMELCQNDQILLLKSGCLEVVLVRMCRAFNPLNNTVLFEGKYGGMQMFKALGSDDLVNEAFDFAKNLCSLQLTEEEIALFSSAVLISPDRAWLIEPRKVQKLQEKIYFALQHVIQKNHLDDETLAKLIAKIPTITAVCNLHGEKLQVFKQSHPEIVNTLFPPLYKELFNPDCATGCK
The series is described as follows: Inverse agonist activity at GAL4-fused RORbeta LBD (200 to 559 residues) (unknown origin) expressed in human Jurkat cells measured after 18 hrs by native IL17 promoter driven steady-glo luciferase assay. In kind it is cell-based.

Series [4] relates to Mus musculus. The experiment in a line: Inhibition of IL2/IL23-induced IL17F production in C57BL/6 mouse at 50 mg/kg, po bid treated 30 mins prior to 24 hrs IL2 challenge followed by IL2/IL23 addition at 0,7 and 23 hrs measured after 7 hrs post last IL2/IL23 challenge relative to control. The settings on record: C57BL/6, po. In kind it is functional. The method, boiled down: as §1

The test system of series [5] is Mus musculus. The experiment in a line: Inhibition of IL2/IL23-induced IL17A production in po bid dosed C57BL/6 mouse treated 30 mins prior to 24 hrs IL2 challenge followed by IL2/IL23 addition at 0,7 and 23 hrs measured after 7 hrs post last IL2/IL23 challenge. In kind it is functional, organism-based. A digest of the protocol: as §1
Series [6] deals with T1, Nuclear receptor ROR-beta (Homo sapiens). The series is described as follows: Agonist activity at GAL4-fused RORbeta LBD (200 to 559 residues) (unknown origin) expressed in human Jurkat cells measured after 18 hrs by native IL17 promoter driven steady-glo luciferase assay. In kind it is cell-based.
Series [7] can be described thus: AUC in Balb/c mouse at 10 mg/kg, po. Format: ADME, organism-based. The settings on record: in vivo. A digest of the protocol:
(§2)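 Balb/c mice given a single intravenous dose of 2 mg/kg or an oral dose of 10 mg/kg. Plasma exposure was followed to derive Cmax, Tmax, AUC, t1/2, clearance, Vss and oral bioavailability (F).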

Series [8] is described as follows: Cmax in Balb/c mouse at 10 mg/kg, po. The settings on record: in vivo. Format: ADME, organism-based. Details: dose 10 mg/kg, route oral. The method, boiled down: as §2
Series [9] addresses Cytochrome P450 2D6 (Homo sapiens, UniProt P10635). The series is described as follows: Inhibition of CYP2D6 (unknown origin). In kind it is ADME.
A short description of series [10]: Permeability in human Caco2 cells. In kind it is ADME, cell-based. The settings on record: Caco-2, read-out: permeability. The method, boiled down: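 Caco-2 monolayer permeability, reported as permeation coefficient in nm/s; an efflux ratio was also determined.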
The test system of series [11] is Mus musculus. The series is described as follows: Protection against IL23-induced acanthosis C57BL/6 mouse model of psoriasis assessed as reduction in ear swelling at 10 to 50 mg/kg, po bid for 10 days treated 2 hrs prior to IL23 challenge every other day for 10 days measured on day 11. Format: functional, organism-based.
The test system of series [12] is Mus musculus. The series is described as follows: Inhibition of IL2/IL23-induced IL17F production in C57BL/6 mouse at 15 mg/kg, po bid treated 30 mins prior to 24 hrs IL2 challenge followed by IL2/IL23 addition at 0,7 and 23 hrs measured after 7 hrs post last IL2/IL23 challenge relative to control. In kind it is functional. The settings on record: C57BL/6, po. A digest of the protocol:
as §1

The target in series [13] is T2, Oxysterols receptor LXR-alpha (Homo sapiens, UniProt Q13133).
T2 sequence (Q13133 whole entry): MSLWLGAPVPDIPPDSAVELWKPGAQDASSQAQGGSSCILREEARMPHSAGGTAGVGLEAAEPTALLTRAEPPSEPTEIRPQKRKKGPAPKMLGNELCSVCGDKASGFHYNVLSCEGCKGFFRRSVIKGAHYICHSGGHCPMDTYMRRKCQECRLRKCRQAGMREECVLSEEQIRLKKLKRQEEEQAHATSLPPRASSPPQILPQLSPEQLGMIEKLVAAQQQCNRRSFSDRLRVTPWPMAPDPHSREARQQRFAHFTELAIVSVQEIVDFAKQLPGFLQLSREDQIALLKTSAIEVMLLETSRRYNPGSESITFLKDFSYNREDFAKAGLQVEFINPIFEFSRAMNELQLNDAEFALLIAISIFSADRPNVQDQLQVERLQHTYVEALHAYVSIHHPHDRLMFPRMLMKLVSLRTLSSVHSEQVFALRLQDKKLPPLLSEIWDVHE
The series is described as follows: Agonist activity at LXRalpha (unknown origin) expressed in African green monkey CV1 cells. In kind it is cell-based.

Series [14] in a line: Clearance in Balb/c mouse at 2 mg/kg, iv. The note with it: in vivo. Format: ADME, organism-based. The method, boiled down: as §2
Series [15] relates to Mus musculus. The experiment in a line: Inhibition of IL2/IL23-induced GM-CSF production in po bid dosed C57BL/6 mouse treated 30 mins prior to 24 hrs IL2 challenge followed by IL2/IL23 addition at 0,7 and 23 hrs measured after 7 hrs post last IL2/IL23 challenge. In kind it is functional, organism-based. The method, boiled down:
as §1

Series [16] addresses T3, Nuclear receptor ROR-alpha (Homo sapiens) (UniProt P35398).
T3 sequence (whole entry): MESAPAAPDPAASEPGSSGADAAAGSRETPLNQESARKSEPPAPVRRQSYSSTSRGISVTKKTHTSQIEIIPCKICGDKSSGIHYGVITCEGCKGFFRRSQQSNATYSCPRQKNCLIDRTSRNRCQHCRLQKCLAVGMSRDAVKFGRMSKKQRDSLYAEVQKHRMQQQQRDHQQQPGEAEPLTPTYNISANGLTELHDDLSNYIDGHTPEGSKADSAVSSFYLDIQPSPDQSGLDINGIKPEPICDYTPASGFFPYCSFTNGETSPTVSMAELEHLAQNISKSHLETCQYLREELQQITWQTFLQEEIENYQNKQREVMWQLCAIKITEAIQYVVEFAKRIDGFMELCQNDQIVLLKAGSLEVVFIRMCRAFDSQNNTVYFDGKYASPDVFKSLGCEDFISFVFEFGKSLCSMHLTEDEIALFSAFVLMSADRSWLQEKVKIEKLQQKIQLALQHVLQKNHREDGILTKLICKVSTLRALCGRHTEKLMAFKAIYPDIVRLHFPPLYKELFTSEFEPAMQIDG
The series is described as follows: Agonist activity at GAL4-fused RORalpha LBD (272 to 556 residues) (unknown origin) expressed in human Jurkat cells measured after 18 hrs by native IL17 promoter driven steady-glo luciferase assay. Format: cell-based.

Each structure is given as a SMILES string. pEC50, pIC50: −log10 of the molar value. The source made the active and inactive calls. The calls are words filed in the database; no cut-off is given here.

Cytochrome P450 2D6, sequence (P10635 whole entry): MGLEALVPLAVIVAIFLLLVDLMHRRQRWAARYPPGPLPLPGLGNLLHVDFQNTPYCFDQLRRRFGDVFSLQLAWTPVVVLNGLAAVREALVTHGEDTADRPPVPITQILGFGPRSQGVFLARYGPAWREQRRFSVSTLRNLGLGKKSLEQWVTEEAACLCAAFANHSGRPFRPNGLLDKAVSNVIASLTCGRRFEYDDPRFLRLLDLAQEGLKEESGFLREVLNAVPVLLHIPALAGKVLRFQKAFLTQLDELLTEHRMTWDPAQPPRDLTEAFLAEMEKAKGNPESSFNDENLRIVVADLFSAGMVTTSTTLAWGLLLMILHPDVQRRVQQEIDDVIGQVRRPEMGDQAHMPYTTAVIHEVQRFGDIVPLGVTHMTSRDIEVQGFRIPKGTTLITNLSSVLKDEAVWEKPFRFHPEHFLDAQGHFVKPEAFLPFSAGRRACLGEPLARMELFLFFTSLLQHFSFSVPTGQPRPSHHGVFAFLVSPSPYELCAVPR

As to `O=C(O)[C@H]1CC[C@H](C(=O)N2CC[C@](c3ccc(C(F)(C(F)(F)F)C(F)(F)F)cc3)(S(=O)(=O)c3ccc(F)cc3)C2)CC1`, the inhibition result in series [1], in series [5] and in series [15] was “Dose-dependent effect” in each case. In series [2], this molecule displayed an inhibition in vivo at 5 mg/kg of 47%. For the same molecule, the outcome in series [3], in series [6] and in series [16] was inactive. In addition, at 50 mg/kg the inhibition in vivo in [4] was 98%. The molecule further showed an AUC in series [7] of 36.6 µM·h. Moreover, the highest level in series [8] (Cmax) was 6.6 µM. For the same molecule, in [9], the pIC50 is < 4.70. Further, the Papp in series [10] came to 12 ×10⁻⁶ cm/s. Further, the outcome in [11] was Active. In [12], this molecule registered an inhibition in vivo at 15 mg/kg of 77%. The pEC50 in series [13] was < 5.12. In addition, the clearance in [14] stood at 7.2 mL/min/kg.
